The source made the active and inactive calls. The calls are words filed in the database; no cut-off is given here.
Legend:
A549 = experiment: Cytotoxicity against human A549 cells after 48 hrs by MTT assay; type: functional, cell-based; details: A549, 48 h
Procedure, shortened: (§1)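 A549, HeLa and MCF7 cells were grown in DMEM with 10% FBS, and DU145 in MEM with non-essential amino acids, pyruvate, insulin and 10% FBS. Cells were plated 24 h before dosing, then exposed continuously for 48 h at 1, 10, 25 and 100 µM in triplicate wells. MTT was added for 60 min, dissolved in DMSO and read at 560 nm. IC50 was taken from dose-response curves against control, as mean ± SD of three independent experiments.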

DU-145 = experiment: Cytotoxicity against human DU145 cells after 48 hrs by MTT assay; type: functional, cell-based; details: DU-145, 48 h; procedure, shortened: as §1
HeLa [1] = experiment: Cytotoxicity against human HeLa cells after 48 hrs by MTT assay; type: functional, cell-based; procedure, shortened: as §1
MCF7 = experiment: Cytotoxicity against human MCF7 cells after 48 hrs by MTT assay; type: functional, cell-based; details: MCF7, 48 h; procedure, shortened: as §1
Tubulin = Tubulin (Bos taurus, UniProt Q6B856+Q862L2+Q862F3); experiment: Inhibition of bovine brain tubulin polymerization measured for 1 hr by fluorescence assay
HeLa [2] = experiment: Cell cycle arrest in human HeLa cells assessed as accumulation at G2/M phase at 10 uM after 24 hrs by FACS analysis (reference value: 26.75%); type: functional
HeLa [3] = experiment: Cell cycle arrest in human HeLa cells assessed as disruption of microtubule organization at 10 uM after 24 hrs by DAPI staining-based immunohistochemistry relative to control; type: functional
Procedure, shortened: (§2)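 HeLa cells were grown on coverslips and treated 24 h at 10 µM. They were fixed in 3.5% formaldehyde/PBS pH 7.4 for 10 min, permeabilized with 0.5% Triton X-100/0.05% Tween-20 and blocked in 2% BSA. Staining used anti-tubulin (1:200, 4 h, room temperature) then FITC anti-mouse (1:500, 1 h). Cells were mounted with DAPI and imaged by confocal microscopy.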

HeLa [4] = experiment: Cell cycle arrest in human HeLa cells assessed as planar arrangement of chromosomes with distinct microtubule organization centres at 10 uM after 24 hrs by DAPI staining-based immunohistochemistry relative to control; type: functional; procedure, shortened: as §2
HeLa [5] = experiment: Cell cycle arrest at G2/M phase in human HeLa cells assessed as increase in cyclin B1 expression at 10 uM after 24 hrs by immunoblot analysis relative to control; type: functional, cell-based
HeLa [6] = experiment: Cell cycle arrest at G2/M phase in human HeLa cells assessed as increase in soluble form of tubulin at 10 uM after 24 hrs by immunoblot analysis relative to control; type: functional, cell-based
Procedure, shortened: (§3)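 HeLa cells seeded at 1×10^5 per well in complete growth medium and treated 24 h (test compounds 10 µM; nocodazole 2 µM as positive control; DMSO controls). Soluble tubulin was taken by 3 min permeabilization at 30 °C in PIPES-KOH pH 6.8/0.2% Triton X-100/glycerol buffer, and insoluble pellet fraction in Laemmli buffer. Equal volumes were run on SDS-10% PAGE and probed with mouse anti-α-tubulin, with HRP secondary and ECL detection.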

HeLa [7] = experiment: Cell cycle arrest at G2/M phase in human HeLa cells assessed as reduction in polymerized form of tubulin at 10 uM after 24 hrs by immunoblot analysis relative to control; type: functional, cell-based; procedure, shortened: as §3
Tubulin (Bos taurus) = Tubulin (Bos taurus) (UniProt Q6B856+Q862L2+Q862F3); details: at 10 µM

SMILES	IC50 (A549)	IC50 (DU-145)	IC50 (HeLa [1])	IC50 (MCF7)	IC50 (Tubulin)	Activity (HeLa [2])	Activity (HeLa [3])	Activity (HeLa [4])	Activity (HeLa [5])	Activity (HeLa [6])	Activity (HeLa [7])	inhibition (Tubulin (Bos taurus))
COc1cc(C2=NOC(COCc3cn(Cc4cc(-c5ccc(C)cc5)cnc4Cl)nn3)C2)cc(OC)c1OC (stereo unspecified)	11.5 µM	13.1 µM	9.7 µM	12.9 µM	8.1 µM	78.85%	Active	Active	Active	Active	Active	69%
COc1cc(COCc2cn(Cc3cc(-c4ccccc4)cnc3Cl)nn2)cc(OC)c1OC	62.6 µM	45.5 µM	41.9 µM	86.7 µM								18%
COc1cc(C2=NOC(COCc3cn(Cc4cc(-c5ccccc5)cnc4N4CCSCC4)nn3)C2)cc(OC)c1OC (stereo unspecified)	31.5 µM	34.5 µM	29.2 µM	45 µM								50%
COc1cc(C2=NOC(COCc3cn(Cc4cc(C)cnc4N4CCSCC4)nn3)C2)cc(OC)c1OC (stereo unspecified)	45.6 µM	29.4 µM	41 µM	45.1 µM								38%
COc1cc(C2=NOC(COCc3cn(Cc4cc(-c5ccccc5)cnc4N4CCOCC4)nn3)C2)cc(OC)c1OC (stereo unspecified)	39.2 µM	44.8 µM	42.6 µM	68.8 µM								46%
COc1cc(-c2cc(COCc3cn(Cc4cc(-c5ccccc5)cnc4N4CCOCC4)nn3)on2)cc(OC)c1OC	39.2 µM	54 µM	39.4 µM	63.4 µM								27%
COc1cc(-c2cc(COCc3cn(Cc4cc(-c5ccc(F)cc5)cnc4Cl)nn3)on2)cc(OC)c1OC	40.6 µM	31.9 µM	37.3 µM	76.4 µM								46%
COc1cc(COCc2cn(Cc3cc(-c4ccccc4)cnc3N3CCOCC3)nn2)cc(OC)c1OC	84 µM	70.3 µM	85.1 µM	97.6 µM								16%
COc1cc(C2=NOC(COCc3cn(Cc4cc(-c5ccc(C)cc5)cnc4N4CCOCC4)nn3)C2)cc(OC)c1OC (stereo unspecified)	39.6 µM	49.7 µM	38.7 µM	59.6 µM								27%
COc1cc(COCc2cn(Cc3cc(-c4ccc(C)cc4)cnc3Cl)nn2)cc(OC)c1OC	150 µM	37 µM	28.6 µM	146 µM								35%
COc1cc(C2=NOC(COCc3cn(Cc4cc(-c5ccc(F)cc5)cnc4Cl)nn3)C2)cc(OC)c1OC (stereo unspecified)	25.2 µM	32.8 µM	27.2 µM	45.7 µM								51%
COc1cc(COCc2cn(Cc3cc(C)cnc3Cl)nn2)cc(OC)c1OC	41.9 µM	34.8 µM	264 µM	67.4 µM								24%
COc1cc(-c2cc(COCc3cn(Cc4cc(-c5ccc(C)cc5)cnc4N4CCSCC4)nn3)on2)cc(OC)c1OC	61 µM	94.3 µM	52.6 µM	64.8 µM								15%
COc1cc(C2=NOC(COCc3cn(Cc4cc(C)cnc4N4CCOCC4)nn3)C2)cc(OC)c1OC (stereo unspecified)	45.4 µM	138 µM	37.3 µM	146 µM								27%
COc1cc2c(c(OC)c1OC)-c1ccc(OC)c(=O)cc1[C@@H](NC(C)=O)CC2 [COLCHICINE]	0.12 µM	0.69 µM	0.54 µM	0.07 µM								
COc1cc(-c2cc(COCc3cn(Cc4cc(C)cnc4N4CCOCC4)nn3)on2)cc(OC)c1OC	39.5 µM	54.7 µM	128 µM	195 µM								19%
